Reference: ChEMBL document CHEMBL1124865, “Synthesis and biological evaluation of a series of parenteral 3'-quaternary ammonium cephalosporins” (J Med Chem, 1990)
≈ marks a conversion by molar mass, not a printed value.

Assays:
Format in all cases: functional
[1] = test system: Enterobacter cloacae; assay: Antibacterial activity against Enterobacter cloacae 265A
[2] = test system: Escherichia coli; assay: Antibacterial activity against Escherichia coli EC14
[3] = test system: Escherichia coli; assay: Antibacterial activity against Escherichia coli TEM; conditions: Escherichia coli; read-out: MIC
[4] = species: Cavia porcellus; assay: In vitro relative anticholinergic potential in isolated guinea pig trachea
Summary of the method: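 Guinea pig trachea in Krebs' solution at 37.5 °C, 95% O2/5% CO2, pH 7.4, 2 g resting tension. Cumulative carbachol log dose-response curve (3-fold steps) run before and 30 min after adding antagonist at 1 mM. […] Tukey test on log2 dose ratios.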

[5] = test system: Klebsiella pneumoniae; assay: microbe, parasite or virus in culture
[6] = test system: Klebsiella pneumoniae; assay: Antibacterial activity against Klebsiella pneumoniae X26
[7] = test system: Pseudomonas aeruginosa; assay: Antibacterial activity against Pseudomonas aeruginosa X528
[8] = test system: Pseudomonas aeruginosa; assay: Antibacterial activity against Pseudomonas aeruginosa PS18
[9] = test system: Staphylococcus aureus; assay: Antibacterial activity against penicillin G susceptible Staphylococcus aureus
[10] = test system: Streptococcus pneumoniae; assay: Antibacterial activity against Streptococcus pneumoniae; conditions: Streptococcus pneumoniae; read-out: MIC
[11] = test system: Streptococcus pyogenes; assay: Antibacterial activity against Streptococcus pyogenes; conditions: Streptococcus pyogenes; read-out: MIC
[12] = test system: Enterococcus faecium; assay: Antibacterial activity against Enterococcus faecium; conditions: Enterococcus faecium; read-out: MIC
[13] = test system: Enterobacter cloacae; assay: Antibacterial activity against Enterobacter cloacae EB5; conditions: Enterobacter cloacae; read-out: MIC
[14] = test system: Pseudomonas aeruginosa; assay: In vivo efficacy against Pseudomonas aeruginosa infected mice treated at 1 hr and 5 hr post infection; conditions: Pseudomonas aeruginosa; read-out: ED50
[15] = test system: Staphylococcus aureus; assay: In vivo efficacy against Staphylococcus aureus infected mice treated at 1 hr and 5 hr post infection
[16] = test system: Escherichia coli; assay: In vivo efficacy against Escherichia coli infected mice treated at 1 hr and 5 hr post infection; conditions: Escherichia coli; read-out: ED50
[17] = test system: Escherichia coli; assay: In vivo efficacy against Escherichia coli infections in mice; conditions: Escherichia coli; read-out: MIC
[18] = test system: Pseudomonas aeruginosa; assay: In vivo efficacy against Pseudomonas aeruginosa infections in mice; conditions: Pseudomonas aeruginosa; read-out: MIC
[19] = test system: Staphylococcus aureus; assay: In vivo efficacy against Staphylococcus aureus infections in mice
[20] = test system: Staphylococcus aureus; assay: Antibacterial activity against penicillin G resistance Staphylococcus aureus
[21] = test system: Serratia marcescens; assay: Antibacterial activity against Serratia marcescens SE3
[22] = Enterobacter cloacae, read-out: MIC
[23] = Escherichia coli, read-out: MIC
[24] = Klebsiella pneumoniae, read-out: MIC
[25] = Pseudomonas aeruginosa, read-out: MIC
[26] = Staphylococcus aureus, read-out: MIC
[27] = Staphylococcus aureus, read-out: ED50
[28] = Serratia marcescens, read-out: MIC

| Structure (SMILES) | MIC [1, 22] [µg/mL] | MIC [2, 23] [µg/mL] | MIC [3] [µg/mL] | MIC [5, 24] [µg/mL] | MIC [6, 24] [µg/mL] | MIC [7, 25] [µg/mL] | MIC [8, 25] [µg/mL] | MIC [9, 26] [µg/mL] | MIC [10] [µg/mL] | MIC [11] [µg/mL] | MIC [12] [µg/mL] | MIC [13] [µg/mL] | ED50 [14] [mg/kg] | ED50 [15, 27] [mg/kg] | ED50 [16] [mg/kg] | MIC [17] [µg/mL] | MIC [18] [µg/mL] | MIC [19, 26] [µg/mL] | MIC [20, 26] [µg/mL] | MIC [21, 28] [µg/mL] | further results |
| --- | --- | --- | --- | --- | --- | --- | --- | --- | --- | --- | --- | --- | --- | --- | --- | --- | --- | --- | --- | --- | --- |
| CO/N=C(\C(=O)N[C@@H]1C(=O)N2C(C(=O)[O-])=C(C[n+]3ccc4c(c3)nc(C)n4C)CS[C@H]12)c1csc(N)n1 | 4 (≈ 7.37 µM) | 0.008 (≈ 0.0147 µM) | 0.008 (≈ 0.0147 µM) | 2 (≈ 3.69 µM) | 0.008 (≈ 0.0147 µM) | 4 (≈ 7.37 µM) | 8 (≈ 14.7 µM) | 2 (≈ 3.69 µM) | 0.008 (≈ 0.0147 µM) | 0.008 (≈ 0.0147 µM) | 128 (≈ 236 µM) |  |  |  |  |  |  |  |  |  | RAP [4]: 1 |
| CCC(CC)c1cc[n+](CC2=C(C(=O)[O-])N3C(=O)[C@@H](NC(=O)/C(=N\OC)c4csc(N)n4)[C@H]3SC2)cc1 | 16 (≈ 29.4 µM) | 0.125 (≈ 0.23 µM) | 0.06 (≈ 0.11 µM) | 8 (≈ 14.7 µM) | 0.03 (≈ 0.0551 µM) | 16 (≈ 29.4 µM) | 64 (≈ 118 µM) | 2 (≈ 3.67 µM) | 0.015 (≈ 0.0275 µM) | < 0.008 | > 128 | 0.5 (≈ 0.918 µM) | 11 | 2.5 | 0.5 | 0.125 (≈ 0.23 µM) | 64 (≈ 118 µM) | 4 (≈ 7.34 µM) | 4 (≈ 7.34 µM) | 0.5 (≈ 0.918 µM) |  |
| CO/N=C(\C(=O)N[C@@H]1C(=O)N2C(C(=O)[O-])=C(C[n+]3ccc(C(N)=S)cc3)CS[C@H]12)c1csc(N)n1 | 8 (≈ 15 µM) | 0.03 (≈ 0.0562 µM) | 0.03 (≈ 0.0562 µM) | 8 (≈ 15 µM) | 0.03 (≈ 0.0562 µM) | 1 (≈ 1.87 µM) | 2 (≈ 3.75 µM) | 1 (≈ 1.87 µM) | 0.015 (≈ 0.0281 µM) | < 0.008 | > 128 | 0.125 (≈ 0.234 µM) | 7.2 | 1.4 | < 0.16 | 0.03 (≈ 0.0562 µM) | 8 (≈ 15 µM) | 1 (≈ 1.87 µM) | 2 (≈ 3.75 µM) | 0.06 (≈ 0.112 µM) |  |
| CO/N=C(\C(=O)N[C@@H]1C(=O)N2C(C(=O)[O-])=C(C[n+]3cccc(Cl)c3)CS[C@H]12)c1csc(N)n1 | 8 (≈ 15.7 µM) | 0.06 (≈ 0.118 µM) | 0.06 (≈ 0.118 µM) | 16 (≈ 31.4 µM) | 0.06 (≈ 0.118 µM) | 2 (≈ 3.93 µM) | 4 (≈ 7.86 µM) | 1 (≈ 1.96 µM) | 0.015 (≈ 0.0295 µM) | < 0.008 | > 128 | 0.25 (≈ 0.491 µM) | > 50 | 1.6 | 0.14 | 0.06 (≈ 0.118 µM) | 8 (≈ 15.7 µM) | 1 (≈ 1.96 µM) | 2 (≈ 3.93 µM) | 0.06 (≈ 0.118 µM) |  |
| CO/N=C(\C(=O)N[C@@H]1C(=O)N2C(C(=O)[O-])=C(C[n+]3ccc4c(c3)ncn4C)CS[C@H]12)c1csc(N)n1 | 8 (≈ 15.1 µM) | 0.015 (≈ 0.0284 µM) | 0.015 (≈ 0.0284 µM) | 8 (≈ 15.1 µM) | 0.015 (≈ 0.0284 µM) | 1 (≈ 1.89 µM) | 4 (≈ 7.57 µM) | 2 (≈ 3.78 µM) | 0.008 (≈ 0.0151 µM) | 0.015 (≈ 0.0284 µM) | 128 (≈ 242 µM) |  |  |  |  |  |  |  | 16 (≈ 30.3 µM) |  | RAP [4]: 1 |
| CO/N=C(\C(=O)N[C@@H]1C(=O)N2C(C(=O)[O-])=C(C[n+]3cccc(CC(=O)O)c3)CS[C@H]12)c1csc(N)n1 (stereo in doubt; 14) |  |  | 0.06 (≈ 0.113 µM) |  |  |  |  |  | 0.015 (≈ 0.0282 µM) | 0.015 (≈ 0.0282 µM) | > 128 | 0.25 (≈ 0.469 µM) | 20 |  | 0.09 | 0.06 (≈ 0.113 µM) | 8 (≈ 15 µM) |  |  |  | MIC [1]: 16 µg/mL (≈ 30 µM); MIC [2]: 0.06 µg/mL (≈ 0.113 µM); MIC [5]: 16 µg/mL (≈ 30 µM); MIC [6]: 0.03 µg/mL (≈ 0.0563 µM); ED50 [15]: 1.4 mg/kg; MIC [19]: 1 µg/mL (≈ 1.88 µM); MIC [7]: 2 µg/mL (≈ 3.76 µM); MIC [8]: 8 µg/mL (≈ 15 µM); MIC [20]: 2 µg/mL (≈ 3.76 µM); MIC [9]: 1 µg/mL (≈ 1.88 µM); MIC [21]: 0.125 µg/mL (≈ 0.235 µM) |
| CO/N=C(\C(=O)N[C@@H]1C(=O)N2C(C(=O)[O-])=C(C[n+]3ccccc3C)CS[C@H]12)c1csc(N)n1 | 128 (≈ 262 µM) | 0.25 (≈ 0.512 µM) | 0.5 (≈ 1.02 µM) | 32 (≈ 65.5 µM) | 0.25 (≈ 0.512 µM) | 32 (≈ 65.5 µM) | 64 (≈ 131 µM) | 16 (≈ 32.7 µM) | 0.5 (≈ 1.02 µM) | 0.25 (≈ 0.512 µM) | > 128 | 2 (≈ 4.09 µM) | 12 | 2.7 | < 0.16 | 0.06 (≈ 0.123 µM) | 64 (≈ 131 µM) | 2 (≈ 4.09 µM) | 16 (≈ 32.7 µM) | 1 (≈ 2.05 µM) |  |
| CO/N=C(\C(=O)N[C@@H]1C(=O)N2C(C(=O)[O-])=C(C[n+]3ccc4nc(C)n(C)c4c3)CS[C@H]12)c1csc(N)n1 | 4 (≈ 7.37 µM) | 0.015 (≈ 0.0276 µM) | 0.015 (≈ 0.0276 µM) | 2 (≈ 3.69 µM) | 0.015 (≈ 0.0276 µM) | 2 (≈ 3.69 µM) | 8 (≈ 14.7 µM) | 2 (≈ 3.69 µM) | 0.015 (≈ 0.0276 µM) | 0.015 (≈ 0.0276 µM) | 128 (≈ 236 µM) |  |  |  |  |  |  |  |  |  | RAP [4]: 2 |
